Compounds with a hit are over-represented: about 6.4% of the library has one in this group of screens.
Tb MetRS inh: Trypanosoma brucei MetRS inhibition. purified T. brucei MetRS, ATP depletion, Kinase-Glo luminescence. inhibition, % at 11.9 µM. 360,000 compounds, 0.4% hits;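 active = inhibition above a per-plate cutoff of the control wells' mean inhibition plus 3 SD, cut at about 5.5% in these data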
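Dosing: 11.9 µM single point; system: parasite MetRS enzyme; technique: luminescence of leftover ATP; times: 15 min enzyme-compound preincubation, 2 h reaction, 10 min detection, 25 °C; replicates: each compound tested once; read-out basis: percent inhibition relative to median high and low control wells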
GRIN3A LBD mod: modulates the human NR3A ligand-binding domain; Tm shift relative to glycine control, % at 25 µM; NR3A LBD differential scanning fluorimetry, Tm shift; 0% = protein alone, 100% = glycine-bound protein; 340,000 compounds, 2.5% hits; AID 1259313;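 active = melting temperature shift of at least 10% of the positive control shift, at one fixed dose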
CHOP inhibitor: inhibitors of CHOP induction in ER stress response. 220,000 compounds, 3.8% hits. inhibition, % at 10 µM. CHO-K1 CHOP-promoter luciferase, tunicamycin-induced, 15-18 h;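 active = compounds that reduced the stress-induced luciferase reporter signal by more than about 70% of percent inhibition, limit read from the data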
WT yeast gro inh: growth inhibition of WT yeast, mitochondrial fusion screen; mitochondrial fusion phenotypic screen, WT strain; AID 1362; inhibition, % at 10 µM; 190,000 compounds, 2.1% hits; in the data active = inhibition above about 58%; tested in S. cerevisiae
MPTP inh: inhibitors of mitochondrial permeability transition pore; isolated mouse mitochondria, Ca2+ swelling absorbance, 30 min; 360,000 compounds, 1.4% hits; AID 602449; inhibition, % at 10 µM;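 active = inhibition of 50% or more, scaled per plate between neutral and stimulator controls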
EBV gp42 block: inhibitors of Epstein-Barr virus glycoprotein 42; Q1HVG2; Fluorescence polarization binding assay, mP read-out; inhibition, % (tested at 21.74 µM); 220,000 compounds, 0.42% hits; AID 1085; in the data active = inhibition above about 50%
Target sequence (Q1HVG2 whole entry, looked up): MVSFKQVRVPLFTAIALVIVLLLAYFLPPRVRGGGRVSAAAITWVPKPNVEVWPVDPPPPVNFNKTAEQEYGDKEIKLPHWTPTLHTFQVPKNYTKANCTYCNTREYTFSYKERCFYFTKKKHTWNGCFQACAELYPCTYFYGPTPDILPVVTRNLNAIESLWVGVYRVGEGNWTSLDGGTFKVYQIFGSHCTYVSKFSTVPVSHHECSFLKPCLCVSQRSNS
A number is an active result; 0 = inactive; - = no result given.

SMILES	Tb MetRS inh	GRIN3A LBD mod	CHOP inhibitor	WT yeast gro inh	MPTP inh	EBV gp42 block
O=C(N/N=C/c1ccc[nH]1)c1cc(-c2ccc(Cl)cc2)nc2ccccc12	0	0	0	68.5	0	0
Cc1nc(Nc2ccc(Cl)cc2)c2nnn(Cc3ccccc3)c2n1	0	0	95.8	0	0	0
O=C(N/N=C/c1cn(-c2cccs2)nc1-c1ccccc1)c1ccc(O)cc1	0	12	0	0	0	0
COc1ccc(NC(=O)Nc2cccc3c2O[C@H](CN(C)S(=O)(=O)c2ccc(F)cc2)[C@@H](C)CN([C@H](C)CO)C3=O)cc1	0	0	-	-	0	-
CSc1ccc(CN2CCC(CO)(Cc3ccc(Cl)cc3)CC2)cc1	0	0	0	67.2	0	0
CCCCCc1cc(=O)oc2c(C(CCN3CCCC(C)C3)c3ccc(N(C)C)cc3)c(OC)cc(OC)c12 (stereo not drawn)	0	0	84.0	-	0	0
Cc1cc(-c2ccccc2)nc(N/N=C/c2ccccc2)n1	0	0	-	-	0	-
Cc1ccc(NC(=O)CSc2n[nH]c(C)c2[N+](=O)[O-])cc1C	0	19	0	0	0	0
O=C(NNC(=S)NC(=O)c1cccs1)c1ccc(O)cc1	0	0	-	-	0	-
CCN(Cc1ccccc1)c1ccc(/C=N/NS(=O)(=O)c2ccc(C)c([N+](=O)[O-])c2)cc1	0	18	0	0	0	0
COc1cc2[nH]c(=S)nc(NCc3ccc(Cl)cc3)c2cc1OC	0	35	-	-	0	-
CC(CCc1ccco1)NC(=O)c1cccc2c1C(=O)N(C1CCCCC1)C2 (stereo not drawn)	0	0	0	59.7	0	0
N/C(=N\OCc1ccc([N+](=O)[O-])cc1)c1ccccn1	-	0	82.9	0	-	0
CCOC(=O)c1c(NC(=O)c2ccc(Cl)cc2)csc1C	0	18	0	0	0	0
COc1ccc(NC(=O)CN(C)C(=O)Cc2ccc3c(c2)OCCO3)cc1	0	0	-	-	0	-
CCOc1ccc(C)cc1S(=O)(=O)n1ccc(C)n1	0	0	0	0	0	0
Cc1cc(OCC(=O)N[C@@H](Cc2ccccc2)c2nc3ccccc3[nH]2)ccc1Cl	0	0	72	0	0	0
CCN(CC)CCN(Cc1cc2cc3c(cc2[nH]c1=O)OCCO3)C(=S)NCC1CCCO1 (stereo not drawn)	0	0	0	0	0	0
COCCNC(=O)Cn1cnc2sc(C)c(S(=O)(=O)N3CCC(C)CC3)c2c1=O	0	0	0	0	0	0
Cc1ccsc1-c1nc(-c2ccccc2)c(-c2ccccc2)[nH]1	0	0	82	0	0	0
O=C(COC(=O)C1CC1)Nc1ccccc1Sc1ccccc1	0	0	0	0	0	0
COC(=O)c1c(NC(=O)CN2CCN(S(=O)(=O)c3ccccc3)CC2)sc2c1CCC(C)C2 (stereo not drawn)	-	-	0	0	-	0
Cc1nc(CC(=O)N/N=C/c2ccc(OCC(=O)O)cc2)cs1	0	0	0	-	0	0
O=C(COc1ccc(Cl)cc1Cl)N/N=C/c1cccnc1	0	0	-	-	0	-
CCC(C)[C@H](NC(=O)[C@H](Cc1ccccc1)n1c(=O)[nH]c2ccccc2c1=O)C(=O)N1CCC(C(=O)O)CC1 (stereo partly drawn)	0	0	-	-	0	-
SMILES	Tb MetRS inh	GRIN3A LBD mod	CHOP inhibitor	WT yeast gro inh	MPTP inh	EBV gp42 block
Cc1ccc(-n2ncc3c2CCCC3NC(=O)c2ccoc2)cc1C (stereo not drawn)	0	0	-	-	0	-
CC1=CC(C)(C)N(C(=O)CN2C(=O)CCC2=O)c2ccc(C)cc21	0	0	0	0	0	0
COc1ccc(/C=C/c2nc3cc(-c4ccccc4)ccc3o2)cc1O	0	17.1	0	67.2	0	0
Cc1ccc(C(C)(C)C)c(OCCOCCN2CCCC2)c1	0	0	0	0	0	0
CC(=O)Nc1ccc(S(=O)(=O)NC2(C(F)(F)F)NC(=O)N(c3ccccc3F)C2=O)cc1 (stereo not drawn)	0	0	0	0	0	0
COc1ccc(CCN2C(=O)C(Oc3ccccc3C)C2c2ccc3c(c2)OCO3)cc1 (stereo not drawn)	0	0	0	0	0	0
CC1(c2nnc(-c3cccc(Cl)c3)o2)CC(c2ccccc2F)=NO1 (stereo not drawn)	0	13	-	-	0	-
COc1ccccc1NC(=O)c1cc(-c2ccc(OC)c(OC)c2)nc2ccccc12	0	0	-	-	0	-
CC1CCN(Cc2c(C(=O)N/N=C/c3ccc(C(F)(F)F)cc3)nnn2-c2nonc2N)CC1	0	0	-	-	0	-
COc1cccc(/C=N/NC(=O)c2cc3c(OC)cccc3[nH]2)c1O	0	0	92	0	0	0
